Assay results published in ChEMBL document CHEMBL1144932, “Design, synthesis, and biological properties of new bis(acridine-4-carboxamides) as anticancer agents” (J Med Chem, 2003).

Tests used:
[1] = Apparent equilibrium constant for DNA binding (G-C); format: ADME
In short: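 Ethidium displacement at pH 7.0 in buffer of 10 mM Na2HPO4, 10 mM NaH2PO4, 1 mM EDTA with 1.26 μM ethidium bromide and 1 μM CT-DNA, [poly(dA-dT)]2 or [poly(dG-dC)]2. Drug stock (~5 mM in DMSO) added serially. Fluorescence read at 20 °C, excitation 546 nm, emission 595 nm. C50 is the mean of three determinations. Kapp = 1.26/C50 × 10^7.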

[2] = species: Homo sapiens; assay: In vitro cytotoxic activity against human colon adenocarcinoma (HT-29).; format: functional
In short: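 HT29 cells were seeded at 2.5 × 10^4 cells/mL of medium and drug solutions were added. Exposure lasted 144 h. IC50 is the drug concentration inhibiting cell growth by 50%. Assays were run in triplicate.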

**Q.** With COc1ccc2nc3c(C(=O)NCCN(C)C)ccc(NCCN(C)CCNc4ccc(C(=O)NCCN(C)C)c5nc6ccc(OC)cc6c(O)c45)c3c(O)c2c1 as the compound, how does the K app [1] read?
**A.** The K app was 8.8e+06 M⁻¹.

**Q.** And the IC50 [2]?
**A.** Its IC50 is 3.3 µM.

**Q.** For CN(C)CCNc1ccc(C(=O)NCCN(C)CCNC(=O)c2ccc(NCCN(C)C)c3c(O)c4cc(O)ccc4nc23)c2nc3ccc(O)cc3c(O)c12, which IC50 [2] is on record?
**A.** The IC50 was 8.9 µM.

**Q.** For CN(C)CCNc1ccc(C(=O)NCCCN(C)CCCNC(=O)c2ccc(NCCN(C)C)c3cc4ccccc4nc23)c2nc3ccccc3cc12, which IC50 [2] is on record?
**A.** Its IC50 is 0.23 µM.

**Q.** With CN(C)CCNc1ccc(C(=O)NCCN(C)CCNC(=O)c2ccc(NCCN(C)C)c3cc4ccccc4nc23)c2nc3ccccc3cc12 as the compound, how does the IC50 [2] read?
**A.** Its IC50 is 2 µM.

**Q.** Which K app [1] does the source give for CN(C)CCNC(=O)c1ccc(NCCN(C)CCNc2ccc(C(=O)NCCN(C)C)c3nc4ccccc4c(O)c23)c2c(O)c3ccccc3nc12 here?
**A.** Its K app is 3.8e+07 M⁻¹.

**Q.** And the IC50 [2]?
**A.** The IC50 was 0.41 µM.

**Q.** Which IC50 [2] does the source give for COc1ccc2nc3c(C(=O)NCCN(C)CCNC(=O)c4ccc(NCCN(C)C)c5c(O)c6cc(OC)ccc6nc45)ccc(NCCN(C)C)c3c(O)c2c1 here?
**A.** Its IC50 is 0.89 µM.
